# Reference: ChEMBL document CHEMBL1629545, “A morpholino oligomer targeting highly conserved internal ribosome entry site sequence is able to inhibit multiple species of picornavirus” (Antimicrob Agents Chemother, 2008)
# Experiments:
# [1] = test system: Poliovirus 1; experiment: Antiviral activity against Human poliovirus type 1 infected in Human HeLa cells assessed as log reduction in viral titer at 5 uM measured after 24 hrs post infection by plaque assay; type: functional, organism-based
# Outline: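 Nearly confluent HeLa cells were infected 1 h with a clinical PV1 isolate (passaged once in Vero and once in HeLa) at MOI 0.05. Inoculum was replaced by medium with 10% calf serum containing PPMO (2.5 or 5 μM) or water, at 37°C. Supernatant titre at 24 h p.i. was measured by plaque assay with 36 h plaque development.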
# [2] = test system: Vero; experiment: Cytotoxicity against African green monkey Vero cells at 10 uM after 24 hrs by MTS assay; type: cell-based; details: chlorocebus sabaeus
# [3] = test system: SK-N-MC; experiment: Cytotoxicity against human SK-N-MC cell at 10 uM after 24 hrs by MTS assay; type: cell-based
# [4] = test system: rhinovirus B14; experiment: Antiviral activity against Human rhinovirus type 14 infected in Human HeLa cell assessed as log reduction in viral titer at 5 uM measured after 48 hrs post infection by plaque assay; type: functional, organism-based
# Outline: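 HRV14 from an infectious clone was used to infect nearly confluent HeLa cells for 1 h at MOI 0.03. Cells were then kept in 10% calf serum medium with PPMO or water at 34°C. Supernatant titre at 48 h p.i. was measured by plaque assay at 34°C with 72 h plaque development. Two experiments were averaged.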
# [5] = test system: HeLa; experiment: Cytotoxicity against human HeLa cells at 1 to 10 uM after 24 hrs by MTS assay; type: cell-based
# Outline: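 HeLa cells at ~80% confluence, uninfected, exposed to 1–100 μM PPMO or water (mock) in serum-free DMEM-F-12 (1:1) for 24 h. MTS reagent was added for 4 h and absorbance read at 492 nm. Viability was expressed as percent of water-treated cells (set to 100%), averaged over 12 wells.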
compound,measurement,setting,value
Cc1cn([C@H]2CN(P(=O)(OC[C@@H]3CN(P(=O)(OC[C@@H]4CNC[C@H](n5cnc6c(=O)[nH]c(N)nc65)O4)N(C)C)C[C@H](n4cnc5c(N)ncnc54)O3)N(C)C)C[C@@H](COP(=O)(N(C)C)N3C[C@@H](COP(=O)(N(C)C)N4C[C@@H](COP(=O)(N(C)C)N5C[C@@H](COP(=O)(N(C)C)N6C[C@@H](COP(=O)(N(C)C)N7C[C@@H](COP(=O)(N(C)C)N8C[C@@H](COP(=O)(N(C)C)N9C[C@@H](COP(=O)(N(C)C)N%10C[C@@H](COP(=O)(N(C)C)N%11C[C@@H](COP(=O)(N(C)C)N%12C[C@@H](COP(=O)(N(C)C)N%13C[C@@H](COP(=O)(N(C)C)N%14C[C@@H](COP(=O)(N(C)C)N%15C[C@@H](COP(=O)(N(C)C)N%16C[C@@H](COP(=O)(N(C)C)N%17C[C@@H](COP(=O)(N(C)C)N%18C[C@@H](COP(=O)(N(C)C)N%19C[C@@H](COP(=O)(N(C)C)N%20C[C@@H](COP(=O)(N(C)C)N%21C[C@@H](COP(=O)(N(C)C)N%22C[C@@H](COP(=O)(N(C)C)N%23C[C@@H](COP(=O)(N(C)C)N%24CCN(C(=O)[C@H](CS)NC(=O)[C@H](Cc%25ccccc%25)NC(=O)[C@H](Cc%25ccccc%25)NC(=O)[C@H](CCCNC(=N)N)NC(=O)[C@H](CCCNC(=N)N)NC(=O)[C@H](CCCNC(=N)N)NC(=O)[C@H](CCCNC(=N)N)NC(=O)[C@H](CCCNC(=N)N)NC(=O)[C@H](CCCNC(=N)N)NC(=O)[C@H](CCCNC(=N)N)NC(=O)[C@H](CCCNC(=N)N)NC(=O)[C@@H](N)CCCNC(=N)N)CC%24)O[C@@H](n%24cnc%25c(=O)[nH]c(N)nc%25%24)C%23)O[C@@H](n%23cnc%24c(N)ncnc%24%23)C%22)O[C@@H](n%22cnc%23c(=O)[nH]c(N)nc%23%22)C%21)O[C@@H](n%21cnc%22c(N)ncnc%22%21)C%20)O[C@@H](n%20cnc%21c(N)ncnc%21%20)C%19)O[C@@H](n%19cnc%20c(N)ncnc%20%19)C%18)O[C@@H](n%18ccc(N)nc%18=O)C%17)O[C@@H](n%17cnc%18c(N)ncnc%18%17)C%16)O[C@@H](n%16ccc(N)nc%16=O)C%15)O[C@@H](n%15cnc%16c(=O)[nH]c(N)nc%16%15)C%14)O[C@@H](n%14cnc%15c(=O)[nH]c(N)nc%15%14)C%13)O[C@@H](n%13cnc%14c(N)ncnc%14%13)C%12)O[C@@H](n%12ccc(N)nc%12=O)C%11)O[C@@H](n%11cnc%12c(N)ncnc%12%11)C%10)O[C@@H](n%10ccc(N)nc%10=O)C9)O[C@@H](n9ccc(N)nc9=O)C8)O[C@@H](n8ccc(N)nc8=O)C7)O[C@@H](n7cnc8c(N)ncnc87)C6)O[C@@H](n6cnc7c(N)ncnc76)C5)O[C@@H](n5cnc6c(N)ncnc65)C4)O[C@@H](n4cnc5c(=O)[nH]c(N)nc54)C3)O2)c(=O)[nH]c1=O (stereo not given in full),FC,[1],2
same,Activity,[2],Non-toxic
same,Activity,[3],Non-toxic
same,FC,[4],2
same,Activity,[5],Non-toxic
